This note sets out measurements from the array DNA melting data of Ke et al. (doi:10.1101/2024.01.08.574731).

The nature of data set [1]: melting temperature; fluorescence melt of hairpins on a sequencing array, two-state fit, raised by 9.35 °C to match UV melts. Particulars: sodium 0.088 M. The method, boiled down:
(§1)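 Cy3 fluorescence of library hairpins on a sequenced MiSeq flow cell, with annealed Cy3 and quencher oligos, was imaged in 50 mM Na-HEPES pH 8.0, 25 mM NaCl in 2.5 °C steps up to 60 °C. Signals were normalised to pre-quench Cy3 and to control variants. Melting temperature and folding enthalpy came from bootstrapped two-state fits, inverse-variance combined over four replicates. Fitted temperatures were raised by 9.35 °C to match UV melts.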

Data set [2] can be described thus: folding enthalpy; higher = less favourable; fluorescence melt of hairpins on a sequencing array, two-state fit. Particulars: sodium 0.088 M. The method, boiled down: as §1

For the sequence GCACGCGAAAGCGATGC ((((((....))).))), the Tm in data set [1] is 65.2 °C. Besides, in data set [2], the folding enthalpy is -21.3 kcal/mol.

For the sequence GCACGCGAAAGCGCATGC ((((((....)))..))), the Tm in data set [1] came to 43 °C. For the same sequence, the folding enthalpy in data set [2] was -13.6 kcal/mol.

Consider GCACGCGAAAGCGGGTGC ((((((....)))..))), for which the Tm in data set [1] worked out at 66.1 °C. In data set [2], the folding enthalpy is -17.4 kcal/mol.

Take GCACGCGAAAGCGTTTGC ((((((....)))..))): in data set [1], the Tm amounted to 42.9 °C. The folding enthalpy in data set [2] was -10.6 kcal/mol.

Regarding GCACGCGGAAACGCATGC (((.(((....))).))), the Tm in data set [1] was 52.8 °C. Besides, the folding enthalpy in data set [2] was -40.4 kcal/mol.

For the sequence GCACGGCGAAAGCAATGC (((..((....))..))), the Tm in data set [1] amounted to 39.1 °C. Moreover, in data set [2], the folding enthalpy was -15.5 kcal/mol.

For GCACGGCGAAAGCCCCGC ((..(((....)))..)), in data set [1], the Tm was found to be 32.2 °C. The folding enthalpy in data set [2] was -8.33 kcal/mol.

Regarding GCACGGCGAAAGCCCTGC (((.(((....))).))), the Tm in data set [1] came to 47.3 °C. The folding enthalpy in data set [2] was -26 kcal/mol.

On to GCACGGCGAAAGCCTAGC ((..(((....)))..)), for which the Tm in data set [1] was 39.5 °C. Besides, the folding enthalpy in data set [2] was -14.4 kcal/mol.

Regarding GCACGGCGAAAGCCTTGC (((.(((....))).))), the Tm in data set [1] worked out at 54.2 °C. Further, the folding enthalpy in data set [2] was -54.8 kcal/mol.

Take GCACGGGGAAACCCACGC ((..(((....)))..)): in data set [1], the Tm is 41.5 °C. In addition, in data set [2], the folding enthalpy was -23.9 kcal/mol.

Take GCACGGGGAAACTCGTGC (((((.(....).))))): in data set [1], the Tm stood at 60.5 °C. Besides, the folding enthalpy in data set [2] is -45.9 kcal/mol.

Consider GCACGGTCGAAAGACTGC (((..(((....)))))), for which the Tm in data set [1] worked out at 39.4 °C. The folding enthalpy in data set [2] was -13.9 kcal/mol.

Turning to GCACGTGGAAACACGCAC (..((((....))))..), the Tm in data set [1] amounted to 29.2 °C. Further, the folding enthalpy in data set [2] is -9.68 kcal/mol.

For the sequence GCACTACGAAAGTAATGC (((.(((....))).))), the Tm in data set [1] was found to be 43.7 °C. In data set [2], the folding enthalpy is -29.3 kcal/mol.

Take GCACTAGGAAACTAGCGC ((.((((....)))).)): the Tm in data set [1] was 45.5 °C. In addition, the folding enthalpy in data set [2] is -33.4 kcal/mol.

Take GCACTCCCGAAAGGGTGC (((..(((....)))))): the Tm in data set [1] was determined as 50.7 °C. For the same sequence, the folding enthalpy in data set [2] was -24.2 kcal/mol.

On to GCACTCCGAAAGGATTGC (((.(((....))).))), for which the Tm in data set [1] was 50.6 °C. In addition, in data set [2], the folding enthalpy was -28.1 kcal/mol.

Regarding GCACTCGAAAGAGATGC ((((((....))).))), in data set [1], the Tm amounted to 49.4 °C. Moreover, the folding enthalpy in data set [2] was -29.4 kcal/mol.

On to GCACTCGAAAGAGGGTGC ((((((....)))..))), for which the Tm in data set [1] stood at 50.8 °C. The folding enthalpy in data set [2] is -31.5 kcal/mol.

On to GCACTCGAAAGAGTTGC ((((((....))).))), for which, in data set [1], the Tm stood at 51.4 °C. Besides, in data set [2], the folding enthalpy was -22.3 kcal/mol.

In the case of GCACTCGGAAACGAGCAC (..((((....))))..), the Tm in data set [1] turned out to be 29.3 °C. Further, in data set [2], the folding enthalpy was -11.7 kcal/mol.

Take GCACTCTCGAAAGAGTGC (((..(((....)))))): the Tm in data set [1] amounted to 65 °C. Besides, the folding enthalpy in data set [2] is -45.9 kcal/mol.

For the sequence GCACTGCGAAAGCAGCGC ((.((((....)))).)), in data set [1], the Tm worked out at 69.1 °C. Moreover, in data set [2], the folding enthalpy was -28.9 kcal/mol.

With GCACTGCGAAAGCGCTGC (((..((....))..))), the Tm in data set [1] was 42.6 °C. Besides, the folding enthalpy in data set [2] is -20.6 kcal/mol.

Regarding GCACTGGGAAACCGGTGC ((((.((....)).)))), the Tm in data set [1] worked out at 59.6 °C. Further, the folding enthalpy in data set [2] is -44.1 kcal/mol.

Turning to GCACTGTCGAAAGACTGC (((..(((....)))))), the Tm in data set [1] was 39.4 °C. Besides, the folding enthalpy in data set [2] was -15.9 kcal/mol.

On to GCAGACCGAAAGGTATGC (((.(((....))).))), for which the Tm in data set [1] amounted to 64.1 °C. The folding enthalpy in data set [2] is -39.5 kcal/mol.

For the sequence GCAGACGAAAGTCAATGC ((((((....)))..))), in data set [1], the Tm amounted to 43.9 °C. In addition, in data set [2], the folding enthalpy was -19.3 kcal/mol.

Regarding GCAGACGAAAGTCAGTGC ((((((....)))..))), in data set [1], the Tm came to 46.4 °C. Besides, the folding enthalpy in data set [2] is -19 kcal/mol.

As for GCAGACGAAAGTCATTGC ((((((....)))..))), in data set [1], the Tm was determined as 37.1 °C. The folding enthalpy in data set [2] was -16.5 kcal/mol.

Take GCAGACGAAAGTCCATGC ((((((....)))..))): in data set [1], the Tm came out at 35.3 °C. Further, in data set [2], the folding enthalpy is -16.5 kcal/mol.

For GCAGACGAAAGTCCGTGC ((((((....)))..))), in data set [1], the Tm stood at 38.6 °C. In addition, the folding enthalpy in data set [2] is -15.1 kcal/mol.

In the case of GCAGACGAAAGTCCTGC ((((((....))).))), the Tm in data set [1] amounted to 52.9 °C. The folding enthalpy in data set [2] was -23.8 kcal/mol.

For the sequence GCAGACGAAAGTCGCTGC ((((((....)))..))), the Tm in data set [1] is 57.6 °C. Also, the folding enthalpy in data set [2] is -22.2 kcal/mol.

For the sequence GCAGACGAAAGTCTCTGC ((((((....)))..))), in data set [1], the Tm was determined as 44.1 °C. The folding enthalpy in data set [2] was -14.8 kcal/mol.
